# Calls of active or inactive are those of the source. No cut-off for these calls is given here.
# Columns and labels:
# Proteus vulgaris = assay: Antibacterial activity against Proteus vulgaris MB838 assessed as growth inhibition at 200 ug/mL; format: functional, organism-based
# Salmonella = assay: Antibacterial activity against Salmonella schottmuelleri MB2837 assessed as growth inhibition; format: functional
# Outline: (§1)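 MIC (µg/mL) by in vitro growth inhibition in an assay system at pH 7.4. Tetracycline was run routinely to check medium, incubation conditions and inoculum virility.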
# Klebsiella aerogenes = assay: Antibacterial activity against Klebsiella aerogenes MB1503 assessed as growth inhibition; format: functional; outline: as §1
# Escherichia coli = assay: Antibacterial activity against Escherichia coli MB2884 assessed as growth inhibition; format: functional; outline: as §1
# Pasteurella multocida = assay: Antibacterial activity against Pasteurella multocida MB7 assessed as growth inhibition at 2 to 8 ug/mL; format: functional, organism-based
# [1] = tested on: Bordetella bronchiseptica; assay: Antibacterial activity against Bordetella bronchiseptica MB3551 assessed as growth inhibition; format: functional; outline: as §1
# Pseudomonas aeruginosa [2] = assay: Antibacterial activity against Pseudomonas aeruginosa MB2245 assessed as growth inhibition; format: functional; outline: as §1
# Bacillus subtilis = assay: Antibacterial activity against Bacillus subtilis MB964 assessed as growth inhibition; format: functional; outline: as §1
# Streptococcus pyogenes = assay: Antibacterial activity against Streptococcus pyogenes assessed as growth inhibition at 2 to 8 ug/mL; format: functional, organism-based
# Pseudomonas aeruginosa [3] = assay: Antibacterial activity against Pseudomonas aeruginosa MB418 assessed as growth inhibition; format: functional; outline: as §1
# Staphylococcus aureus [4] = assay: Antibacterial activity against Staphylococcus aureus MB2865 assessed as growth inhibition; format: functional; outline: as §1
# [5] = tested on: Bordetella bronchiseptica; assay: Antibacterial activity against Bordetella bronchiseptica MB905 assessed as growth inhibition; format: functional; outline: as §1
# [6] = tested on: Corynebacterium pseudodiphtheriticum; assay: Antibacterial activity against Corynebacterium pseudodiphtheriticum assessed as growth inhibition at 2 to 8 ug/mL; format: functional, organism-based
# Staphylococcus aureus [7] = assay: Antibacterial activity against Staphylococcus aureus MB108 assessed as growth inhibition; format: functional; outline: as §1
Compound,growth inhibition (GI) (Proteus vulgaris),MIC (Salmonella),MIC (Klebsiella aerogenes),MIC (Escherichia coli),growth inhibition (GI) (Pasteurella multocida),MIC [1],MIC (Pseudomonas aeruginosa [2]),MIC (Bacillus subtilis),growth inhibition (GI) (Streptococcus pyogenes),MIC (Pseudomonas aeruginosa [3]),MIC (Staphylococcus aureus [4]),MIC [5],growth inhibition (GI) [6],MIC (Staphylococcus aureus [7])
CC1(C)C2CCC(C2)C1CCC(CCC1C2CCC(C2)C1(C)C)NCCNCCNCCCN.Cl (stereo unspecified),inactive,6 µg/mL,10 µg/mL,10 µg/mL,Active,30 µg/mL,60 µg/mL,6 µg/mL,Active,60 µg/mL,6 µg/mL,6 µg/mL,inactive,20 µg/mL
Cl.NCCCNCCCNC(CCC1CCCCC1)CCC1CCCCC1,inactive,2 µg/mL,6 µg/mL,15 µg/mL,Active,2 µg/mL,15 µg/mL,2 µg/mL,Active,30 µg/mL,10 µg/mL,2 µg/mL,inactive,2 µg/mL
CC1(C)C2CCC(C2)C1CCC(CCC1C2CCC(C2)C1(C)C)NCCNCCNCCN.Cl (stereo unspecified),inactive,4 µg/mL,8 µg/mL,8 µg/mL,Active,10 µg/mL,30 µg/mL,4 µg/mL,Active,50 µg/mL,30 µg/mL,4 µg/mL,inactive,4 µg/mL
Cl.NCCNCCNCCNC(CCCC1CCCCC1)CCCC1CCCCC1,inactive,6 µg/mL,6 µg/mL,10 µg/mL,Active,4 µg/mL,30 µg/mL,4 µg/mL,Active,30 µg/mL,15 µg/mL,6 µg/mL,inactive,6 µg/mL
CC(C)c1ccc(CCC(CCc2ccc(C(C)C)cc2)NCCNCCNCCN)cc1.Cl,inactive,4 µg/mL,40 µg/mL,30 µg/mL,Active,15 µg/mL,60 µg/mL,6 µg/mL,Active,40 µg/mL,30 µg/mL,8 µg/mL,inactive,6 µg/mL
CC1(C)C2CCC(C2)C1CCC(CCC1C2CCC(C2)C1(C)C)NCCCN1CCN(CCCN)CC1.Cl (stereo unspecified),inactive,6 µg/mL,4 µg/mL,20 µg/mL,Active,8 µg/mL,200 µg/mL,8 µg/mL,Active,200 µg/mL,20 µg/mL,4 µg/mL,inactive,6 µg/mL
CC1(C)C2CCC(C2)C1CCC(CCC1C2CCC(C2)C1(C)C)NCCN(CCN)CCN.Cl (stereo unspecified),inactive,4 µg/mL,8 µg/mL,8 µg/mL,Active,4 µg/mL,8 µg/mL,4 µg/mL,Active,50 µg/mL,8 µg/mL,4 µg/mL,inactive,4 µg/mL
Cc1ccc(C(C)(C)C)cc1CCCC(CCCc1cc(C(C)(C)C)ccc1C)NCCCNCCCNCCCN.Cl,inactive,8 µg/mL,200 µg/mL,100 µg/mL,Active,8 µg/mL,50 µg/mL,6 µg/mL,Active,40 µg/mL,8 µg/mL,8 µg/mL,inactive,20 µg/mL
Cl.NCCCNCCCNC(CCc1ccc2ccccc2c1)CCc1ccc2ccccc2c1,inactive,8 µg/mL,20 µg/mL,15 µg/mL,Active,4 µg/mL,100 µg/mL,8 µg/mL,Active,40 µg/mL,8 µg/mL,4 µg/mL,inactive,6 µg/mL
Cl.NCCCNCCCNC(CCCC1CC=CCC1)CCCC1CC=CCC1 (stereo unspecified),inactive,4 µg/mL,6 µg/mL,10 µg/mL,Active,4 µg/mL,15 µg/mL,4 µg/mL,Active,20 µg/mL,10 µg/mL,2 µg/mL,inactive,6 µg/mL
CC(C)c1ccc(CCCC(CCCc2ccc(C(C)C)cc2)NCCNCCNCCN)cc1.Cl,inactive,10 µg/mL,60 µg/mL,15 µg/mL,Active,30 µg/mL,80 µg/mL,4 µg/mL,Active,8 µg/mL,20 µg/mL,30 µg/mL,inactive,6 µg/mL
Cl.NCCCNCCCNC(CCC1CCCC1)CCC1CCCC1,inactive,8 µg/mL,15 µg/mL,30 µg/mL,Active,4 µg/mL,30 µg/mL,6 µg/mL,Active,60 µg/mL,15 µg/mL,4 µg/mL,inactive,20 µg/mL
Cl.NCCNCCNCCNC(CCC1CCCCC1)CCC1CCCCC1,inactive,4 µg/mL,15 µg/mL,20 µg/mL,Active,4 µg/mL,30 µg/mL,6 µg/mL,Active,40 µg/mL,30 µg/mL,6 µg/mL,inactive,6 µg/mL
CN(CCCNCCCN)C(CCC1CCCCC1)CCC1CCCCC1.Cl,inactive,1 µg/mL,4 µg/mL,8 µg/mL,Active,4 µg/mL,20 µg/mL,4 µg/mL,Active,8 µg/mL,30 µg/mL,6 µg/mL,inactive,10 µg/mL
